# FXIIa inh – human FXIIa protease inhibitors, primary screen, biochemical, 1536-well; Coagulation factor XII (Homo sapiens), P00748; purified FXIIa, Boc-QGR-AMC fluorogenic substrate, 2 h; inhibition, % at 5 µM; actives 0.3% (n = 220,000); AID 800, 2007; in the data active = inhibition above about 40%;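 also: 0% = enzyme with no compound and 100% = blank without enzyme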
# thrombin 1536 – human alpha-thrombin inhibitors, primary screen, counter-screen for coagulation protease inhibitor project, biochemical, 1536-well, fluorogenic AMC substrate; actives 0.26% (n = 220,000); Boc-VPR-AMC fluorogenic substrate cleavage; inhibition, % at 5 µM; AID 1046, 2008;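 active = inhibition at or above 40%; inactive = inhibition below 40%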;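 also: 0% = enzyme with no compound and 100% = wells without enzyme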
#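 System – human alpha-thrombin · Medium – pH 7.5 Tris (50 mM) with NaCl 150 mM, Tween 20 0.05% · Compound – single-point dosing at 5 µM, 0.2% DMSO · Incubation – enzyme reaction carried out at room temperature · Technique – fluorescence of released AMC, ex 355 nm, em 460 nm · Read-out basis – % inhibition of thrombin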
# Furin inh – human furin inhibitors, primary screen, biochemical, fluorescence intensity | P09958 | purified furin, fluorogenic substrate cleavage | inhibition, % at 20 µM or 30 µM | actives 0.061% (n = 220,000) | AID 463115, 2010; in the data active = inhibition above about 25%
# Target sequence (P09958 108-714 limits assumed): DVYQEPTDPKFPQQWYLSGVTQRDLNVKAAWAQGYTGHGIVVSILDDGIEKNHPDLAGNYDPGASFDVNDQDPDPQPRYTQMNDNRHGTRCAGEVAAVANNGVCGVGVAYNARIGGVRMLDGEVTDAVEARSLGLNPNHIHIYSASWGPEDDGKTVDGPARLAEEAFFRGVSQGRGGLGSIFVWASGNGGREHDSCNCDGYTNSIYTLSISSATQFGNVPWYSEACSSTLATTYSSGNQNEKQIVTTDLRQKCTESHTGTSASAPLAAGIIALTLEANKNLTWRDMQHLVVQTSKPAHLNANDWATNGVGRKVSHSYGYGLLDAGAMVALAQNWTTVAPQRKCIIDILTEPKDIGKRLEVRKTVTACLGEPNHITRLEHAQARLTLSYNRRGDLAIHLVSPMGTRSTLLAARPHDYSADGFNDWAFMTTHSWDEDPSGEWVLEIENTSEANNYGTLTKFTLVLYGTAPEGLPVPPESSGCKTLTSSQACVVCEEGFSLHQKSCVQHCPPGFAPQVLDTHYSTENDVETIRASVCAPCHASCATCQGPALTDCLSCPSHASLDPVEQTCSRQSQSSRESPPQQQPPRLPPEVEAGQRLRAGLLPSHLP
# KLK5 inh – human KLK5 protease inhibitors, primary screen, biochemical, 1536-well; Kallikrein-5 (Homo sapiens), Q9Y337; recombinant hK5, fluorogenic AMC substrate cleavage; inhibition, % at 5 µM; actives 0.59% (n = 210,000); AID 873, 2007;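 active = inhibition of 40% or more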;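 also: 0% = enzyme controls without compound and 100% = no-enzyme blanks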
# FXIa inh 1536 – human FXIa protease inhibitors, primary screen, biochemical, 1536-well; purified FXIa, Boc-Glu-Ala-Arg-AMC fluorogenic substrate; inhibition, % at 5 µM; actives 0.14% (n = 220,000); AID 798, 2007;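 active = inhibition of at least 40%; inactive = inhibition below 40%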;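 also: fluorescence of freed AMC excited at 355 nm; 0% = enzyme without compound and 100% = no enzyme blank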
# m-calpain inh – inhibitors of pig calpain II, primary screen, biochemical, fluorogenic peptide substrate, 1536-well; purified calpain II, 30 min; inhibition, % at 16 µM; actives 0.37% (n = 220,000); AID 1236, 2008;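 active = inhibition above about 50%, limit read from the data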
# An asterisk follows results filed as active; i = inactive; . = no result given. In the library only some 1.4% were active in any assay of this set; here they are far more common.
SMILES,FXIIa inh,thrombin 1536,Furin inh,KLK5 inh,FXIa inh 1536,m-calpain inh
Cc1cc(C)nc(-n2ncc3c2CC(c2cccc(Cl)c2)CC3=O)n1 (stereo not given),-3.3,-8.8,-23.3,-5.0,0.0,-33.4
O=C(CN1CCCCCCC1)Nc1ccc(Cl)cc1Cl,5.0,-3.1,-26.3,-3.1,-3.1,87.8*
CCc1cc2c(=O)n(Cc3ccccc3)c(SC3CCOC3=O)nc2s1 (stereo not given),1.7,-4.9,-6.1,.,-2.6,53.9*
Cc1occc1C(=O)Nc1ccccc1C(=O)O,2.8,0.8,-19.7,-9.4,-0.9,-1.0
CCOC(=O)C1=C(C)Nc2sc(C(=O)c3ccc(OC)cc3)c(N)c2C1c1ccc(C(=O)OC)cc1 (stereo not given),3.9,-0.3,-16.0,-4.8,6.9,-118.1
O=C(CSc1nc(-c2ccc(F)cc2)nc2c1Cc1ccccc1O2)Nc1ccc(C(=O)O)cc1,9.1,-0.7,-23.5,-3.6,1.0,79.2*
Cc1ccc(CNC(=O)CCCCCNc2nc(=S)[nH]c3ccccc23)cc1,1.5,-5.7,-25.7,-4.0,-2.0,61.1*
CCCCc1nnc(NC(=O)COc2ccc3c(C)cc(=O)oc3c2)s1,34.1,13.9,2.9,111.9*,13.7,7.5
CC(=O)c1ccc(OCC(O)CN2C(C)CCCC2C)cc1 (stereo not given),12.5,13.8,-29.1,52.4*,2.3,2.5
CCOC(=O)c1ccc(NC(=O)Nc2ncccc2C)cc1,4.7,-3.1,-24.0,-1.6,-2.9,51.1*
COc1cccc(/C=N/NC(=O)c2[nH]c(C)c(C(=O)N/N=C/c3cccc(OC)c3O)c2C)c1O,18.6,2.6,-18.5,-158.8,40.3*,-54.8
CC1(C)CC2CC(C)(CN2/C=C2/CCCCC2=O)C1 (stereo not given),7.2,-2.6,-16.4,-1.4,-1.5,-19.8
CC(C)NC(=O)C1CCN(C2CCN(Cc3ccc4cccc(F)c4n3)CC2)CC1,6.8,-3.8,-16.2,.,-0.7,4.6
COc1ccc(NC(=O)c2ccc(COc3ccc(C)cc3)o2)cc1,11.5,3.2,-15.0,0.6,0.1,28.1
CCOc1ccccc1C(=O)Nc1nnc(SCC(=O)N2CCOCC2)s1,25.1,54.5*,-1.5,42.8*,31.7,9.3
COc1cc(/C=N/n2cnnc2)ccc1OS(=O)(=O)c1ccccc1[N+](=O)[O-],-2.0,-6.7,-2.5,5.6,-10.3,59.4*
Cc1cc(OCC(=O)Nc2ccncc2)ccc1[N+](=O)[O-],1.2,-0.7,-31.4,-24.6,-5.3,-18.7
Cc1ccccc1Cn1cnc2c(NS(C)(=O)=O)c(C)c(C)cc21,40.9*,2.5,-27.0,-0.8,0.9,-8.3
CCOC(=O)C1CCCN(C2CC(=O)N(c3ccc(NC(C)=O)cc3)C2=O)C1 (stereo not given),6.7,-1.4,-15.0,0.1,-1.8,17.9
Cc1c(Cl)c(=O)oc2cc(OC(C)C)ccc12,8.2,0.7,-169.6,-17.6,6.8,-449.9
COc1ccccc1CN(CC(=O)NCc1ccco1)C(=O)CNS(=O)(=O)c1ccc(C)cc1,21.3,55.6*,-13.3,-5.3,7.8,-11.1
COc1ccc(-c2csc(N3C(=O)C4C5c6ccccc6C(c6ccccc65)C4C3=O)n2)cc1 (stereo not given),17.2,23.2,1.6,62.3*,10.3,3.4
O=C(CCSCc1ccc(Cl)cc1)NCc1cccnc1,9.0,4.4,-29.0,-12.5,-3.9,-18.5
O=C(Nc1nnc(-c2ccccc2)s1)c1cc(S(=O)(=O)N2CCOCC2)c(Cl)cc1Cl,41.5*,4.1,-9.5,4.8,24.9,21.3
Cc1ccccc1NC(=O)c1cccc(N2C(=O)C3C4CCC(C4)C3C2=O)c1 (stereo not given),21.2,20.5,-3.9,42.9*,15.2,19.0
SMILES,FXIIa inh,thrombin 1536,Furin inh,KLK5 inh,FXIa inh 1536,m-calpain inh
CC(C)c1cccc(C(C)C)c1NC(=O)c1ccccc1,7.5,1.7,-16.7,0.4,1.9,-15.4
COc1ccc(-c2csc(N3C(=O)C4C5c6ccccc6C(c6ccccc65)[C@@H]4C3=O)n2)cc1 (stereo not given in full),7.6,-2.7,-26.8,-19.7,0.2,-22.6
CCc1nnc(NC(=O)CSc2nnc(CNc3cccc(Cl)c3)n2CC)s1,9.6,-5.0,-4.1,-1.2,2.0,-49.1
CC(C)(C)SCCNS(=O)(=O)c1ccc2ccccc2c1,12.0,-1.8,-11.7,-15.1,7.3,49.5
O=S(=O)(Oc1ccccc1/C=N/n1cnnc1)c1ccccc1,7.7,-2.5,-26.7,2.2,0.0,-3.8
C=CCn1c(Sc2nc(C)cs2)nc2c1c(=O)[nH]c(=O)n2C,3.0,-3.0,-17.0,-22.1,-3.1,53.2*
COc1ccc(-c2cc(C(=O)NCc3cn(C)nc3C)c3ccccc3n2)cc1OC,14.2,-0.6,-14.1,-8.5,8.3,52.3*
O=C(Nc1ncnc2sc3c(c12)CCCCC3)c1ccc(F)cc1,47.4*,-1.7,-9.0,6.4,13.5,23.1
Cc1ccc(C(=O)O)cc1N1C(=O)c2cccc3cc(Br)cc(c23)C1=O,17.3,0.5,-18.2,-21.9,6.1,65.6*
Cc1cc(C)c(NC(=O)c2ccoc2C)c(C)c1,18.9,12.3,-8.0,61.3*,4.8,-3.6
O=C(CN1CCCCC1)Nc1ccc(C(F)(F)F)cc1Cl,-1.5,-4.7,-9.8,-9.7,-5.2,11.8
CCN1CCN(CCNC(=O)c2cn(Cc3ccccc3F)nn2)CC1,1.6,-1.3,-6.3,-8.9,6.4,-6.5
N#CC(c1cccc(Cl)c1)c1ccc2c(C(F)(F)F)cc(C(F)(F)F)nc2n1 (stereo not given),12.4,-2.4,-18.7,-9.6,3.7,63.3*
N=C1/C(=C\c2ccc(OC(=O)c3ccco3)cc2)C(=O)N=C2SC=NN12,30.2,20.9,9.2,57.8*,33.6,18.4
O=C(Nc1nnc(SCC(=O)N2CCOCC2)s1)c1ccccc1,1.9,-5.5,-1.0,-15.3,4.3,-7.8
Cc1csc2ncnc(N3CCN(C(=O)Nc4ccc(OC(F)(F)F)cc4)CC3)c12,8.0,1.0,-12.8,3.3,1.9,56.8*
CCNC(=O)C1CC(=O)N(Cc2ccc3c(c2)OCO3)C(=Nc2ccc(F)cc2)S1 (stereo not given),-4.0,-12.1,32.2*,-1.7,-5.5,-9.9
COc1cccc(/C=N/NC(=O)c2ccc(-c3ccccc3)cc2)c1O,-13.5,-8.6,-7.4,-83.2,-2.4,-233.5
Cc1cc(C(=O)CN(Cc2ccc(F)cc2)S(=O)(=O)c2ccc3c(c2)OCCO3)c(C)n1C,-8.9,-0.1,-7.9,4.2,-4.1,58.4*

# High-throughput results deposited in PubChem BioAssay by several laboratories.
